ChEMBL document CHEMBL3045132, “Synthesis and antiviral activity of novel chiral cyanoacrylate derivatives” (2005)

Tests used:
Format in all cases: functional
[1] = tested on: A-431; assay: Antiproliferative activity against Homo sapiens (human) A431 cells at 5 uM measured after 72 hr by MTT assay; details: A-431, 72 h
In short: (§1)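 Cells plated at 3 × 10³/well in F-12 (PC3) or RPMI 1640 (A431) with 10% fetal bovine serum; compounds dissolved in DMSO, diluted in medium, exposed 72 h; vehicle control 0.1% DMSO. MTT cleavage to formazan read at 550 nm. Inhibition rate (%) = (A1 − A2)/A1 × 100, A1 untreated and A2 treated mean optical density; values as mean ± s.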

[2] = tested on: PC-3; assay: Antiproliferative activity against Homo sapiens (human) PC3 cells at 5 uM measured after 72 hr by MTT assay; details: PC-3, 72 h; in short: as §1
[3] = tested on: Echinochloa crus-galli; assay: Herbicidal activity against Echinochloa crus-galli (barnyard grass) assessed as inhibition effect at 1500 g/ha sprayed to the stem and leaves after seed germination
In short: (§2)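 Post-emergence: compounds sprayed onto stems and leaves after seed germination; equal amount of water sprayed as control. Aerial tissue fresh weight measured 10 days after treatment; activity expressed as percent inhibition of aerial fresh weight.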

[4] = tested on: Echinochloa crus-galli; assay: Herbicidal activity against Echinochloa crus-galli (barnyard grass) assessed as inhibition effect at 1500 g/ha sprayed soil immediately after seed planting
In short: (§3)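 Pre-emergence: compounds sprayed onto soil immediately after seed planting; equal amount of water sprayed as control. Aerial tissue fresh weight measured 10 days after treatment; activity expressed as percent inhibition of aerial fresh weight.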

[5] = tested on: Amaranthus retroflexus; assay: Herbicidal activity against Amaranthus retroflexus assessed as inhibition effect at 1500 g/ha sprayed to the stem and leaves after seed germination; in short: as §2
[6] = tested on: Amaranthus retroflexus; assay: Herbicidal activity against Amaranthus retroflexus assessed as inhibition effect at 1500 g/ha sprayed soil immediately after seed planting; in short: as §3
[7] = tested on: Brassica rapa subsp. oleifera; assay: Herbicidal activity against Brassica rapa subsp. oleifera assessed as inhibition effect at 1500 g/ha sprayed to the stem and leaves after seed germination; in short: as §2
[8] = tested on: Brassica rapa subsp. oleifera; assay: Herbicidal activity against Brassica rapa subsp. oleifera assessed as inhibition effect at 1500 g/ha sprayed soil immediately after seed planting; in short: as §3
[9] = tested on: Tobacco mosaic virus; assay: Antiviral activity against Tobacco mosaic virus (TMV) inoculated in whole leaves of Nicotiana tabacum L. assessed as curative effect measured as local lesion number at 500 mg/l after 3 to 4 days
In short: (§4)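 Same-age N. tabacum L. leaves dipped-inoculated over the whole leaf with TMV at 6 × 10^-3 mg/mL, then washed with water and dried. Compound solution smeared on left half, solvent on right half as control. Local lesions counted 3-4 days after inoculation; three repetitions. Inhibition (%) calculated from control versus treated average lesion numbers.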

[10] = tested on: Tobacco mosaic virus; assay: Antiviral activity against Tobacco mosaic virus (TMV) inoculated in left side of Nicotiana tabacum L. leaves assessed as inhibition of local lesion number at 500 mg/l measured after 3 to 4 days
In short: (§5)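 Half-leaf test on Nicotiana tabacum L.: TMV mixed with an equal volume of compound solution for 30 min, then inoculated on the left half-leaf; right half received virus plus solvent as control. Local lesions counted 3-4 days after inoculation; three repetitions. Inhibition (%) = (control lesions − treated lesions)/control lesions.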

[11] = tested on: Tobacco mosaic virus; assay: Antiviral activity against Tobacco mosaic virus (TMV) inoculated in whole leaves of Nicotiana tabacum L. assessed as curative effect measured as local lesion number at 50 mg/l after 3 to 4 days; in short: as §4
[12] = tested on: Tobacco mosaic virus; assay: Antiviral activity against Tobacco mosaic virus (TMV) inoculated in left side of Nicotiana tabacum L. leaves assessed as inhibition of local lesion number at 50 mg/l measured after 3 to 4 days; in short: as §5

In the case of `CCOC(=O)/C(C#N)=C(/Nc1ccc(C(F)(F)F)cc1)N[C@H](C)c1ccccc1`, the inhibition at 5 µM [1] is reported as 43.1%, the inhibition at 5 µM [2] is reported as 59.4% and the inhibition at 1500 g/ha [3] is reported as 2.86%. The inhibition at 1500 g/ha [4] was 11.4%, the inhibition at 1500 g/ha [5] was 0% and the inhibition at 1500 g/ha [6] was 0%. The inhibition at 1500 g/ha [7] was 0%, the inhibition at 1500 g/ha [8] was 16.1% and the inhibition at 500 µg/mL [9] was 39.1%. The inhibition at 500 µg/mL [10] was 28.9%.

In the case of `COc1ccc2c3c(c4cc(OC)c(OC)cc4c2c1)C[C@H]1CCCN1C3` [(-)-ANTOFINE], the inhibition at 50 µg/mL [11] is reported as 29.2% and the inhibition at 50 µg/mL [12] is reported as 14%.

`CCOC(=O)/C(C#N)=C(/Nc1ccc([N+](=O)[O-])cc1)N[C@H](C)c1ccccc1` was tested, and the inhibition at 5 µM [1] was 23.6%, the inhibition at 5 µM [2] was 2.9% and the inhibition at 1500 g/ha [3] was 0%. The inhibition at 1500 g/ha [4] was 18.6%, the inhibition at 1500 g/ha [5] was 0% and the inhibition at 1500 g/ha [6] was 0%. The inhibition at 1500 g/ha [7] was 17.2%, the inhibition at 1500 g/ha [8] was 21.4% and the inhibition at 500 µg/mL [9] was 43.1%. The inhibition at 500 µg/mL [10] was 89.1%.

`CNCC(=O)N[C@@H](CO)C(=O)N[C@H]1[C@H](O)[C@@H](O)[C@H](n2ccc(N)nc2=O)O[C@@H]1C(N)=O` [NINGNANMYCIN] showed an inhibition at 500 µg/mL [9] of 28.9% and an inhibition at 500 µg/mL [10] of 88.9%.

Compound `CCOC(=O)/C(C#N)=C(/NNC(=O)c1cc(OC)c(OC)c(OC)c1)N[C@@H](C)c1ccccc1` has an inhibition at 5 µM [1] of 29.4%, an inhibition at 5 µM [2] of 3.2% and an inhibition at 1500 g/ha [3] of 0%. The inhibition at 1500 g/ha [4] was 7.14%, the inhibition at 1500 g/ha [5] was 0% and the inhibition at 1500 g/ha [6] was 10.5%. For the same compound, the inhibition at 1500 g/ha [7] was 18.8%, the inhibition at 1500 g/ha [8] was 0% and the inhibition at 500 µg/mL [9] was 12.1%. For the same compound, the inhibition at 500 µg/mL [10] was 7.5%.

For `O=c1[nH]cc(F)c(=O)[nH]1` [FLUOROURACIL], the inhibition at 5 µM [1] was 30.7% and the inhibition at 5 µM [2] was 41.1%.

For `CCOC(=O)/C(C#N)=C(/Nc1ccc([N+](=O)[O-])cc1)N[C@@H](C)c1ccccc1`, the inhibition at 5 µM [1] was 18.1%, the inhibition at 5 µM [2] was 0.7% and the inhibition at 1500 g/ha [3] was 13.3%. The inhibition at 1500 g/ha [4] was 14.3%, the inhibition at 1500 g/ha [5] was 0% and the inhibition at 1500 g/ha [6] was 0%. It also gave an inhibition at 1500 g/ha [7] of 32.1%, an inhibition at 1500 g/ha [8] of 25% and an inhibition at 500 µg/mL [9] of 13.1%. For the same compound, the inhibition at 500 µg/mL [10] was 5.3%.

`CCOC(=O)/C(C#N)=C(/NNC(=O)c1cc(OC)c(OC)c(OC)c1)N[C@H](C)c1ccccc1` was tested, and the inhibition at 5 µM [1] was 25.1%, the inhibition at 5 µM [2] was 32.1% and the inhibition at 1500 g/ha [3] was 7.62%. It also gave an inhibition at 1500 g/ha [4] of 5.71%, an inhibition at 1500 g/ha [5] of 0% and an inhibition at 1500 g/ha [6] of 26.3%. For the same compound, the inhibition at 1500 g/ha [7] was 3.13%, the inhibition at 1500 g/ha [8] was 0% and the inhibition at 500 µg/mL [9] was 26.7%. The inhibition at 500 µg/mL [10] was 46.4%.

For `CCOC(=O)/C(C#N)=C(/Nc1ccc(C(F)(F)F)cc1)N[C@@H](C)c1ccccc1`, the inhibition at 5 µM [1] was 39.9%, the inhibition at 5 µM [2] was 49.1% and the inhibition at 1500 g/ha [3] was 5.71%. The inhibition at 1500 g/ha [4] was 10%, the inhibition at 1500 g/ha [5] was 0% and the inhibition at 1500 g/ha [6] was 10.5%. For the same compound, the inhibition at 1500 g/ha [7] was 30.5%, the inhibition at 1500 g/ha [8] was 21.4% and the inhibition at 500 µg/mL [9] was 15.2%. The inhibition at 500 µg/mL [10] was 6.1%.

`CCOC(=O)/C(C#N)=C(/Nc1ccc(Br)cc1)N[C@H](C)c1ccccc1` gave an inhibition at 5 µM [1] of 16.1%, an inhibition at 5 µM [2] of 1.5% and an inhibition at 1500 g/ha [3] of 0%. It also gave an inhibition at 1500 g/ha [4] of 4.29%, an inhibition at 1500 g/ha [5] of 0% and an inhibition at 1500 g/ha [6] of 0%. The inhibition at 1500 g/ha [7] was 10.9%, the inhibition at 1500 g/ha [8] was 5.38% and the inhibition at 500 µg/mL [9] was 12.3%. It also gave an inhibition at 500 µg/mL [10] of 53.4%.

`CCOC(=O)/C(C#N)=C(/Nc1ccc(Br)cc1)N[C@@H](C)c1ccccc1` was tested, and the inhibition at 5 µM [1] was 19.3%, the inhibition at 5 µM [2] was 24.7% and the inhibition at 1500 g/ha [3] was 34.3%. For the same compound, the inhibition at 1500 g/ha [4] was 10%, the inhibition at 1500 g/ha [5] was 0% and the inhibition at 1500 g/ha [6] was 0%. It also gave an inhibition at 1500 g/ha [7] of 35.3%, an inhibition at 1500 g/ha [8] of 1.29% and an inhibition at 500 µg/mL [9] of 3.4%. It also gave an inhibition at 500 µg/mL [10] of 0%.
